Test results taken from ChEMBL document CHEMBL4610083, “Kendomycin Cytotoxicity against Bacterial, Fungal, and Mammalian Cells Is Due to Cation Chelation” (J Nat Prod, 2020).
Activity calls are given as the source filed them. Residues, ends and D or L forms follow the SMILES beside them. *: point of attachment. Cbz = O=C(OCc1ccccc1)*

How the values were obtained:
Proteasome [1] = assay: Inhibition of proteosome in human K562 cells assessed as reduction in UbG76V-GFP degradation at 2 uM incubated for 4 hrs by flow cytometric analysis
In short: (§1)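 K562 cells carrying a lentivirally integrated, TRE2-driven UbG76V-GFP reporter. Reporter induced with 1 μg/mL doxycycline (final) 16 h before compound. Cells treated with compound or carrier for 4 h, then GFP fluorescence measured by flow cytometry.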

Proteasome [2] = assay: Inhibition of proteosome in HEK293T cells assessed as reduction in UbG76V-GFP degradation at 250 nM incubated for 4 hrs by flow cytometric analysis; details: Homo sapiens, HEK-293T
HCT-116 [3] = assay: Inhibition of protein biogenesis in human HCT116 cells assessed as reduction in total protein level preincubated for 30 mins followed by addition of 35S-labeled methionine/cysteine and measured after 90 mins by autoradiography; assay type: functional, cell-based
In short: (§2)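 HCT116 cells seeded at 0.5 × 10^6 per well and grown 24 h at 37 °C, 5% CO2. After two washes, compound in DMEM lacking Met/Cys was added for 30 min at 37 °C, then 100 μCi 35S-Met/Cys for a further 90 min. Secreted protein was recovered from medium by TCA precipitation, total protein by RIPA extraction of washed cells. Gels were read by phosphor screen imaging.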

HCT-116 [4] = assay: Inhibition of protein biogenesis in human HCT116 cells assessed as reduction in secreted protein level preincubated for 30 mins followed by addition of 35S-labeled methionine/cysteine and measured after 90 mins by autoradiography; assay type: functional, cell-based; in short: as §2
Proteasome [5] = assay: Inhibition of proteosome in human K562 cells assessed as reduction in UbG76V-GFP degradation at 2.5 to 10 uM incubated for 4 hrs by flow cytometric analysis; in short: as §1
HCT-116 [6] = assay: Inhibition of protein biogenesis in human HCT116 cells assessed as reduction in total protein level at 100 to 1000 nM preincubated for 30 mins followed by addition of 35S-labeled methionine/cysteine and measured after 90 mins by autoradiography; assay type: functional, cell-based
In short: (§3)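 HCT116 cells seeded at 0.5 × 10^6/well and grown 24 h at 37 °C, 5% CO2. Washed, then given compound in Met/Cys-free DMEM for 30 min at 37 °C. Pulsed with 100 μCi 35S-Met/Cys for 90 min. Total protein taken by RIPA extraction of the cell pellet; secreted protein by TCA precipitation of the medium. Gels exposed to phosphor screens and scanned.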

Saccharomyces cerevisiae [7] = assay: Antifungal activity against Saccharomyces cerevisiae assessed as reduction in microbial growth in presence of CuCl2; assay type: functional, organism-based
In short: (§4)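 Single-colony inhibition on solid medium, with or without 1 mM FeCl2 or 0.25 mM CuCl2 in the agar. Colonies washed off the plates with PBS and cell density read as A600. Inhibition curves fitted by regression.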

[8] = Metal chelating activity assessed as compound-calcium complex formation by UV-Vis spectrophotometric analysis
Saccharomyces cerevisiae [9] = assay: Antifungal activity against Saccharomyces cerevisiae assessed as reduction in microbial growth in presence of FeCl2; assay type: functional, organism-based; in short: as §4
HCT-116 [10] = assay: Inhibition of protein biogenesis in human HCT116 cells assessed as reduction in secreted protein level at 100 to 1000 nM preincubated for 30 mins followed by addition of 35S-labeled methionine/cysteine and measured after 90 mins by autoradiography; assay type: functional, cell-based; in short: as §3
[11] = Binding affinity to Fe2+ ion assessed as compound-Fe2+ formation by 1H NMR spectroscopy
Bacillus subtilis [12] = assay: Antibacterial activity against Bacillus subtilis assessed as reduction in microbial growth in presence of FeCl2 by serial dilution method; assay type: functional, organism-based
In short: (§5)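 Mid-log cultures in LB back-diluted to low OD; 8-point compound serial dilution added, with or without freshly prepared 0.25 mM FeCl2 or 0.25 mM CuCl2. Incubation at 37 °C with orbital shaking at 1000 rpm. Cell density read as A600, duplicate data sets, inhibition curves fitted by regression.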

[13] = Binding affinity to Cu2+ ion assessed as compound-Cu2+ formation by 1H NMR spectroscopy
[14] = Metal chelating activity assessed as compound-[…] complex formation by UV-Vis spectrophotometric analysis
HCT-116 [15] = assay: Antiproliferative activity against human HCT116 cells assessed as reduction in cell viability incubated for 72 hrs in presence of FeCl2 by AlamarBlue assay; assay type: functional, cell-based
In short: (§6)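 HCT116 cells in McCoy's 5A with 10% FBS, seeded at 2500 cells/well. Dosed 16 h after plating, with or without 0.5 mM FeCl2 or 0.5 mM CuCl2. After 72 h, 10% resazurin added for 4 h, then fluorescence read (ex 580/em 620 nm). Viability given as % of carrier growth; curves from quadruplicate technical replicates.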

[16] = Metal chelating activity assessed as compound-Fe2+ complex formation by UV-Vis spectrophotometric analysis
In short: (§7)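 250 μM compound titrated with increasing metal concentrations and absorption spectra recorded. A320 measured in quadruplicate; averages fitted to a binding curve to give apparent Kapp.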

[17] = Metal chelating activity assessed as compound-Fe3+ complex formation by UV-Vis spectrophotometric analysis; in short: as §7
[18] = Metal chelating activity assessed as compound-Cu2+ complex formation by UV-Vis spectrophotometric analysis; in short: as §7
HCT-116 [19] = assay: Antiproliferative activity against human HCT116 cells assessed as reduction in cell viability incubated for 72 hrs in presence of CuCl2 by AlamarBlue assay; assay type: functional, cell-based; in short: as §6
Bacillus subtilis [20] = assay: Antibacterial activity against Bacillus subtilis assessed as reduction in microbial growth in presence of CuCl2 by serial dilution method; assay type: functional, organism-based; in short: as §5

CC(C)C[C@@H](C=O)NC(=O)[C@H](CC(C)C)NC(=O)[C@H](CC(C)C)NC(=O)OCc1ccccc1 (Cbz-Leu-Leu-Leu-aldehyde)
active: inhibition (Proteasome [1]) | inhibition (Proteasome [2])

C[C@@H]1C[C@@H]([C@H](O)CC2CC(=O)NC(=O)C2)C(=O)[C@@H](C)C1
active: inhibition (HCT-116 [3]) | inhibition (HCT-116 [4])

CC1=C2O[C@]3(O)C=C2C(=C(O)C1=O)[C@@H]1O[C@H](CC[C@H](C)/C=C(\C)C[C@@H](C)C[C@@H]3C)[C@H](C)[C@H](O)[C@H]1C
active: Activity [11] | Activity [13] | Activity [16] Dose-dependent effect | Activity [17] Dose-dependent effect | Activity [18] Dose-dependent effect | Activity (HCT-116 [19])
48 µM: Kapp [18]
inactive: inhibition (Proteasome [5]) | inhibition (HCT-116 [6]) | Activity (Saccharomyces cerevisiae [7]) | Activity [8] | Activity (Saccharomyces cerevisiae [9]) | inhibition (HCT-116 [10]) | Activity (Bacillus subtilis [12]) | Activity [14] | Activity (HCT-116 [15]) | inhibition (Proteasome [2]) | Activity (Bacillus subtilis [20])
19 µM: Kapp [16]
76 µM: Kapp [17]
